Measured values from PubChem BioAssay AID2465 (Broad Institute, 2010).
Several values for one entry are separate records, joined by “and”; a condition that tells them apart may be missing. Equal entries are not always repeated. Out of some 24,000 compounds screened, fewer than 10 were called active. Rule as the data show it: active = caspase activation above about 5.9%; inconclusive = no clear call, values can overlap the other calls; inactive = below about 2.2%. A selection follows.

assay: Bcl2-A1 antagonists releasing BIM, apoptosis – cell-based, luminescence, HTS, two replicates, primary screen (AID 2465); conditions: MEF A1-2A-BIM cells, caspase-Glo luminescence, 3 h; stronger effect = higher value; percent of clofoctol response, DMSO zero; concentration not given here
Procedure, shortened: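 Evaluation: Caspase-3/7 activity from luminescence increase | Assay system: A1-2A-BIM mouse embryonic fibroblasts | Quantity: 2500 MEF cells/well | Medium: RPMI-1640 plus 10% FBS | Detection: Caspase-Glo 3/7 luminescence, 1 h at room temperature | Dosing: 50 nL compound per well, pinned | Timing: Cells settled overnight, compound exposure 3 h at 37 °C, 5% CO2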

Caspase activation, inactive:
COc1ccc(S(=O)(=O)Nc2ccc3c(c2)C(=O)N([C@@H](C)CO)C[C@H](C)[C@H](CN(C)S(=O)(=O)c2c(C)noc2C)OCCCC[C@@H](C)O3)cc1 0.0111%, C[C@@H]1CCCCO[C@@H](CN(C)C(=O)NC2CCCCC2)[C@H](C)CN([C@H](C)CO)C(=O)c2cc(NC(=O)c3ccccc3)ccc2O1 0.223%, C[C@H]1CN([C@@H](C)CO)C(=O)c2cccc(NS(=O)(=O)c3ccc(Cl)cc3)c2O[C@@H]1CN(C)Cc1ccc(Oc2ccccc2)cc1 1%, C[C@H](CO)N1C[C@H](C)[C@H](CN(C)Cc2ccc(C(=O)O)cc2)Oc2ccc(NS(=O)(=O)c3cn(C)cn3)cc2CC1=O -0.00308%, C[C@@H]1CN([C@H](C)CO)C(=O)Cc2cc(NC(=O)c3ccncc3)ccc2O[C@H]1CN(C)S(=O)(=O)c1cccs1 0.361%, COc1ccc(CN(C)C[C@@H]2OCCCC[C@@H](C)Oc3ccc(NS(=O)(=O)c4ccc(C)cc4)cc3C(=O)N([C@@H](C)CO)C[C@H]2C)cc1 0.1%, Cc1noc(C)c1S(=O)(=O)Nc1ccc2c(c1)C(=O)N([C@H](C)CO)C[C@H](C)[C@H](CN(C)C(=O)NC1CCCCC1)OCCCC[C@H](C)O2 -1.41%, O=C(N/N=C/[C@H](O)[C@@H](O)[C@H](O)[C@H](O)CO)c1ccccc1O -0.678%, C[C@H]1CCCCO[C@H](CN(C)C(=O)Nc2ccc3c(c2)OCO3)[C@@H](C)CN([C@@H](C)CO)C(=O)c2cc(NC(=O)Nc3ccccc3)ccc2O1 0.0515%, C[C@H]1CN([C@@H](C)CO)C(=O)c2cccc(NC(=O)Nc3ccccc3)c2O[C@@H]1CN(C)C(=O)Nc1cccc2ccccc12 -0.864%, [N-]=[N+]=NC[C@H](Cc1ccccc1)NC(=O)Nc1ccccc1 -3.77% and 0.143%, COc1ccc(S(=O)(=O)Nc2ccc3c(c2)C(=O)N([C@H](C)CO)C[C@H](C)[C@@H](CN(C)Cc2ccccc2)OCCCC[C@@H](C)O3)cc1 0.258%, Cc1cccc(S(=O)(=O)N(C)C[C@H]2OCc3cnnn3CCCC(=O)N([C@@H](C)CO)C[C@H]2C)c1 -0.906%, COc1ccc(S(=O)(=O)Nc2ccc3c(c2)C(=O)N([C@@H](C)CO)C[C@@H](C)[C@H](CN(C)C(=O)Nc2ccc(C(F)(F)F)cc2)OCCCC[C@@H](C)O3)cc1 -0.653%, C[C@@H]1CCCCO[C@@H](CN(C)S(=O)(=O)c2ccccc2)[C@H](C)CN([C@H](C)CO)C(=O)c2cc(NC(=O)Nc3ccc4c(c3)OCO4)ccc2O1 -1.23%, C[C@H]1CN([C@@H](C)CO)C(=O)c2cc(N(C)C)ccc2O[C@@H]1CN(C)S(=O)(=O)c1ccc(Cl)cc1 -0.761%, C[C@H]1CCCCO[C@@H](CN(C)S(=O)(=O)c2ccc(Cl)cc2)[C@@H](C)CN([C@@H](C)CO)C(=O)c2cc(NS(=O)(=O)c3cn(C)cn3)ccc2O1 -0.712%, C[C@@H]1CN([C@H](C)CO)C(=O)c2cc(NS(=O)(=O)c3ccc(F)cc3)ccc2O[C@@H]1CN(C)S(C)(=O)=O -0.125%, COc1ccc(S(=O)(=O)N(C)C[C@@H]2OCCCC[C@@H](C)Oc3ccc(NC(=O)CCCN(C)C)cc3C(=O)N([C@@H](C)CO)C[C@@H]2C)cc1 0.265%, COc1ccc(S(=O)(=O)Nc2ccc3c(c2)C(=O)N([C@H](C)CO)C[C@@H](C)[C@H](CN(C)S(=O)(=O)c2ccc(Cl)cc2)OCCCC[C@@H](C)O3)cc1 -1.08%, C[C@@H]1CCCCO[C@@H](CN(C)Cc2ccc(C(F)(F)F)cc2)[C@H](C)CN([C@H](C)CO)C(=O)c2cc(NS(=O)(=O)c3ccc(F)cc3)ccc2O1 -0.24%, COc1ccc(NC(=O)Nc2ccc3c(c2)C(=O)N([C@H](C)CO)C[C@H](C)[C@@H](CN(C)Cc2ccccc2)OCCCC[C@H](C)O3)cc1 0.0689%, C[C@@H]1CCCCO[C@H](CN(C)C(=O)Nc2cccc3ccccc23)[C@@H](C)CN([C@@H](C)CO)C(=O)c2cc(NC(=O)Nc3ccc(F)cc3)ccc2O1 0.273%, Cc1noc(C)c1NC(=O)N(C)C[C@@H]1Oc2c(NC(=O)CCCCCC(=O)Nc3ccccc3N)cccc2C(=O)N([C@H](C)CO)C[C@@H]1C 1.76%, C[C@H](CO)N1C[C@H](C)[C@H](CN(C)Cc2ccccc2)OCCCC[C@H](C)Oc2ccc(NC(=O)Cc3ccccc3)cc2C1=O -0.193%, C[C@@H]1CN([C@@H](C)CO)C(=O)c2cccc(NC(=O)CCCCCC(=O)Nc3ccccc3N)c2O[C@H]1CN(C)C(=O)Nc1ccccc1 0.335%, Cc1noc(C)c1S(=O)(=O)N(C)C[C@H]1OCCCC[C@H](C)Oc2ccc(NC(=O)c3ccccc3)cc2C(=O)N([C@@H](C)CO)C[C@H]1C -0.984%, C[C@@H]1CN([C@H](C)CO)C(=O)c2cc(NC(=O)CCCN(C)C)ccc2O[C@H]1CN(C)S(=O)(=O)c1ccc(Cl)cc1 -1.33%, C[C@@H]1CCCCO[C@H](CN(C)C(=O)CCCN(C)C)[C@H](C)CN([C@@H](C)CO)C(=O)c2cc(NS(=O)(=O)c3ccc(Cl)cc3)ccc2O1 0.532%, COc1ccc(NC(=O)Nc2ccc3c(c2)CC(=O)N([C@@H](C)CO)C[C@@H](C)[C@H](CN(C)C(=O)NC2CCCCC2)O3)cc1 -1.36%, COc1ccc(S(=O)(=O)N(C)C[C@H]2Oc3c(NS(=O)(=O)c4ccc(F)cc4)cccc3C(=O)N([C@H](C)CO)C[C@H]2C)cc1 -0.361%, COC(=O)CCCCCCC(=O)N/N=C/c1ccc(I)cc1 0.387%, C[C@@H]1CN([C@H](C)CO)C(=O)c2cc(NC(=O)Nc3ccc(C(F)(F)F)cc3)ccc2O[C@@H](C)CCCCO[C@@H]1CN(C)Cc1ccc(C(F)(F)F)cc1 0.82%
